# Screening data from PubChem.
# Kir21 block – inhibitors of mouse Kir2.1 inward-rectifier potassium channel; P35561; HEK293-Kir2.1, FluxOR thallium flux fluorescence; stronger effect = lower value; B-score at 10 µM; 310,000 tested, 0.85% active; AID 1672;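 active means fluorescence ratio B-score at or below minus 3 SD of library scores, with starting-brightness B-score within 2 SD, cut at about -4.2 in these data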;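 further: channel flux triggered by added potassium and thallium sulfate stimulus; B-score of peak minus minimum fluorescence over baseline after thallium stimulus; more negative B-score means stronger Kir2.1 block with less thallium influx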
# hERG protect – hERG (human) protection from proarrhythmic block. 310,000 tested, 0.51% active. CHO-hERG, FluxOR thallium flux, dofetilide IC70 present. Q12809. activation (rescue from dofetilide block), less the hit threshold, % at 10 µM;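 active means activation above the mean of controls blocked by dofetilide plus 5 SD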;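 further: thallium influx through hERG after potassium depolarization seen as dye fluorescence rise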
# KCNK3 inh – human KCNK3 channel inhibition, primary screen; O14649; CHO-KCNK3 thallium flux, FluxOR fluorescence; stronger effect = lower value; B-score at 10 µM; 340,000 tested, 0.84% active; AID 602410;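 active means B-score under library mean minus 4 SD, starting fluorescence ratio at most library mean plus 5 SD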;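 further: more negative B-score means stronger inhibition of thallium flux through KCNK3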
# KCNK9 inh – inhibitors of human KCNK9 two-pore domain potassium channel; Q9NPC2; HEK293 KCNK9, FluxOR thallium flux fluorescence; stronger effect = lower value; B-score at 10 µM; 310,000 tested, 1.2% active; AID 488922;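 active means ratio B-score over 3 SD below the library mean, with starting fluorescence within 5 SD of its mean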;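 further: negative B-score means less thallium flux so channel inhibition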
# KCNQ1 pot – human KCNQ1 channel potentiation or activation | P51787 | 310,000 tested, 0.35% active | B-score at 10 µM | CHO-K1 KCNQ1, thallium flux FluxOR fluorescence; stronger effect = higher value | AID 2648;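 active means fluorescence ratio B-score, a plate-corrected score, at least three library SD, with initial intensity B-score within 5 SD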
#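 Assay system: CHO-K1 cells stably expressing KCNQ1. Medium: assay buffer for compound exposure, DMSO matched across wells. Timing: 37 °C overnight plating, 90-min dark dye load, 20-min compound pretreatment. Signal: kinetic FluxOR fluorescence, 10 s baseline plus 110 s post-stimulus.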
# KCNQ1 block – inhibitors of human KCNQ1 potassium channel. P51787. CHO-K1 KCNQ1, FluxOR thallium flux fluorescence; stronger effect = higher value. B-score at 10 µM. 310,000 tested, 1.3% active;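 active means compounds whose thallium flux B-score, printed positive for inhibition, exceeds three library SD while starting fluorescence stays within three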;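 further: channel opened by potassium depolarization with thallium stimulus after 20 min compound exposure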
# KCNQ1 block val – reconfirmed blocker of the human KCNQ1 potassium channel; AID 588353; 1,600 tested, 93% active; shares compounds with KCNQ1 block; KCNQ1 cell line, FluxOR thallium flux fluorescence; inhibition, % at 10 µM;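 active means primary screen active, with duplicate mean exceeding buffer control mean plus 3 SD of buffer wells, cut at about 28% in these data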;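 further: 0% = buffer control ratio and 100% = XE991 inhibitor control ratio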
# CHO KCNQ1 ctr – KCNQ1 inhibitor counter-screen hit in parental CHO cells; 1,600 tested, 21% active; shares compounds with KCNQ1 block; fluorescence ratio (Tl flux) at 10 µM; AID 588366; parental CHO-K1, FluxOR thallium flux fluorescence ratio; stronger effect = lower value; zero means no signal rise above baseline;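 active means mean of duplicate thallium-flux fluorescence ratios in parental host cells more than 5 SD below the buffer control mean, cut at about 0.38 in these data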;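 further: ratio is peak minus minimum fluorescence divided by baseline fluorescence; actives read low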
# KCNQ1 ephys val – human KCNQ1 inhibition validated by electrophysiology; calls only at 10 µM; shares compounds with KCNQ1 block; 490 tested, 20% active; KCNQ1-CHO cells, automated patch clamp current;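 active means KCNQ1 current drop exceeding 3 SD of negative control wells, seen in both duplicate runs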;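 further: steady state current during a 2 s step from -80 to +40 mV; negative values mean current inhibition and positive values mean potentiation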
# KCNQ2 spec – KCNQ1 inhibitor that also blocks rat KCNQ2 channel; shares compounds with KCNQ1 block; KCNQ2 cells, FluxOR thallium flux fluorescence; inhibition, % at 10 µM; 1,600 tested, 71% active; AID 651746;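 active means mean percent inhibition of the KCNQ2 thallium signal more than 5 SD above the buffer-only control wells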;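 further: KCNQ2 expressed in CHO cells; 0% = buffer control wells and 100% = XE-991 inhibitor control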
# KCNQ1 KCNE1 spec – selectivity of KCNQ1 inhibitors: inhibition of human KCNQ1/KCNE1 channel; shares compounds with KCNQ1 block; KCNQ1/KCNE1 cells, FluxOR thallium flux fluorescence; inhibition, % at 10 µM; 1,600 tested, 77% active; AID 652147;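 active means mean percent inhibition of duplicate wells above the buffer-only control mean plus 3 SD of those controls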;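 further: 0% = buffer only wells and 100% = XE-991 inhibitor control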
# Target sequence (P51787 whole entry, looked up): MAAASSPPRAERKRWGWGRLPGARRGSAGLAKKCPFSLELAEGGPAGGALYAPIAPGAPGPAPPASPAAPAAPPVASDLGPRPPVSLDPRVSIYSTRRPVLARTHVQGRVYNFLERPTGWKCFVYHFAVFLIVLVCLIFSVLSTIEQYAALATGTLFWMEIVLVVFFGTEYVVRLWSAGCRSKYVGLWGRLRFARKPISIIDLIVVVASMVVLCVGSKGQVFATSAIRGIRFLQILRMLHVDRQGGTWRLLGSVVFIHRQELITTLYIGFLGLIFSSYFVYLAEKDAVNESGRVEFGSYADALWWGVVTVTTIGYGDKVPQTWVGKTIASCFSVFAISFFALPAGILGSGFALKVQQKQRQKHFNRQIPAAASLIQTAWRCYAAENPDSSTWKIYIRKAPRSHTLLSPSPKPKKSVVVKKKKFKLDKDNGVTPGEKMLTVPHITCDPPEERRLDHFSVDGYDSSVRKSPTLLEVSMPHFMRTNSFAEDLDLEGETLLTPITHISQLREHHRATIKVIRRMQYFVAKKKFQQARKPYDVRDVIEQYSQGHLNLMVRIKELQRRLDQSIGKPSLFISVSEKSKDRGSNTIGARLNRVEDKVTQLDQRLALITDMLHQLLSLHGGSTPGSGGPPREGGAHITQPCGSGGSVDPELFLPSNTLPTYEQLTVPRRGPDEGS
# * = called active by the depositor; i = inactive; · = no result given; + = active, no number. Compounds with a hit are over-represented: about 3.8% of the library has one in this group of screens.
SMILES,Kir21 block,hERG protect,KCNK3 inh,KCNK9 inh,KCNQ1 pot,KCNQ1 block,KCNQ1 block val,CHO KCNQ1 ctr,KCNQ2 spec,KCNQ1 KCNE1 spec,others
c1ccc(-c2csc3ncnc(NCC4COc5ccccc5O4)c23)cc1 (centres undefined),0.76,-11,i,i,i,9*,151*,0.35*,132%*,+,
CCN(CC)CC(O)COCCC12CC3CC(CC(C3)C1)C2 (centres undefined),0.39,4,i,i,i,i,·,·,·,·,
COc1ccc(S(=O)(=O)N2CCN(C(=O)CCSc3ccccc3)CC2)cc1,·,·,i,·,·,·,·,·,·,·,
O=C(Nc1ccc(F)cc1)c1cc(S(=O)(=O)Nc2ccc(F)cc2)cs1,2.8,-9,i,i,i,7*,66*,0.46,62%*,i,
COc1ccc(-c2[nH]ncc2/C=N/NC(=O)c2ccncc2)c(OC)c1,0.2,-4,i,i,i,i,·,·,·,·,
S=C(NCc1ccco1)Nc1ccc(Cl)cn1,-0.66,-1,i,i,i,i,·,·,·,·,
CC(C)CCN(C(=O)c1ccccn1)c1c(N)n(Cc2ccccc2)c(=O)[nH]c1=O,·,·,i,·,·,·,·,·,·,·,
CC(C)CCOC(=O)C[N+](C)(C)CCOC1CC2CCC1(C)C2(C)C (centres undefined),-2.5,-12,i,i,i,i,·,·,·,·,
CCC1Sc2ccc(S(=O)(=O)Nc3ccc(OC)c(OC)c3)cc2NC1=O (centres undefined),-0.23,-10,i,i,i,7*,80*,0.48,69%*,i,
Cc1ccc2c(C)c(C(=O)N(Cc3ccncc3)CC3CCCO3)oc2c1C (centres undefined),-0.65,-5,i,i,i,i,·,·,·,·,
CC(C)(C)c1ccc(C(=O)Cn2cnnc2C#N)cc1,0.26,-9,i,i,i,6*,79*,0.47,i,36%*,
CN(C)CCCN1c2ccccc2Sc2ccc3ccccc3c21,·,·,i,·,·,·,·,·,·,·,
Cc1sc2c(c1C)CN(CCN1CCOCC1)CN2C(=O)c1ccccc1,-0.68,-8,i,i,i,6*,0,0.47,i,37%*,
COc1ccc(C(=O)C2CCCN(C(=O)/C=C/c3cnc[nH]3)C2)c(C)c1 (centres undefined),-0.52,-10,i,i,i,i,·,·,·,·,
O=C(c1ccc(C(F)(F)F)cc1)c1c[nH]c(C(=O)NCCCn2ccnc2)c1,-2.8,-21,i,i,i,7*,59*,0.44,i,89%*,
Cc1cc2c(cc1C)NC(c1c(C)n(C)n(-c3ccccc3)c1=O)C1=C(CC(C)(C)CC1=O)N2 (centres undefined),-4.7,-21,i,i,i,15*,0,0.48,i,i,
Cc1cc(C)n(CCC(=O)N2CCCC(Nc3ccc(F)cc3)C2)n1 (centres undefined),0.87,-3,i,i,i,i,·,·,·,·,
COc1nccnc1NS(=O)(=O)c1ccc(NCc2cc(Br)ccc2O)cc1,-1.4,-10,i,i,i,i,·,·,·,·,
COc1ccc(S(=O)(=O)n2nc(-n3c(C)ccc3C)c3c(F)cccc32)cc1OC,-0.95,-9,i,i,i,9*,124*,0.4,107%*,138%*,KCNQ1 ephys val=i
O=C(NC1CCCCC1)C(c1ccncc1)N(Cc1ccc2c(c1)OCO2)C(=O)c1cnsn1 (centres undefined),1.7,-7,i,i,i,7*,65*,0.44,i,72%*,
Cc1ccc(S(=O)(=O)c2c(N)n(Cc3ccco3)c3nc4ccccc4nc23)cc1,-0.49,-13,i,i,i,7*,99*,0.38*,74%*,166%*,
COC(=O)c1cccc(NC(=O)C(C)(C)C)c1,-0.05,0,i,i,i,i,·,·,·,·,
Cc1ccc(NC(=O)Nc2cccnc2)cc1Cl,-0.02,-17,i,i,i,7*,66*,0.51,i,i,
Oc1cc2ccccc2cc1-c1n[nH]c(=S)o1,-0.19,-10,i,i,i,7*,0,0.63,i,i,
Cc1ccc(C)c(N2CCN(CCCNC(=O)CCC(=O)N3CCOc4ccc(Cl)cc43)CC2)c1,-7.4,-19,·,i,i,i,·,·,·,·,
SMILES,Kir21 block,hERG protect,KCNK3 inh,KCNK9 inh,KCNQ1 pot,KCNQ1 block,KCNQ1 block val,CHO KCNQ1 ctr,KCNQ2 spec,KCNQ1 KCNE1 spec,others
CC(OC(=O)c1ccccc1Br)C(=O)Nc1nc(-c2cccc([N+](=O)[O-])c2)cs1 (centres undefined),-1.5,-4,i,i,i,i,·,·,·,·,
COc1ccc(C2CC(=O)c3cnc(N4CCN(Cc5ccccc5)CC4)nc3C2)cc1 (centres undefined),-0.58,-6,i,i,i,6*,68*,0.42,102%*,105%*,
Cc1ccccc1OCC(=O)Nc1ccccc1N1CCCCC1,-2.6,-9,i,-8*,i,8*,120*,0.46,95%*,170%*,KCNQ1 ephys val=i
O=C(Nc1ccc(F)cc1)C(NC1CCCCC1)c1ccccc1 (centres undefined),0.03,-5,i,i,i,7*,76*,0.48,65%*,105%*,
CCN1CCN(C(=O)c2cc3c(s2)-c2c(C)cccc2OC3)CC1,0,-11,i,i,i,i,·,·,·,·,
NC(=O)C1CCN(C(=O)CC(c2ccccc2)c2ccccc2)CC1,-1,1,i,i,i,i,·,·,·,·,
CC(NS(=O)(=O)c1ccc(Cl)c(Cl)c1)C(=O)OCC(=O)Nc1ccc2c(c1)OCO2 (centres undefined),0.32,-9,i,i,i,6*,0,0.47,62%*,i,
Cc1ccc(OCC(O)Cn2c(=N)n(Cc3ccccc3)c3ccccc32)cc1 (centres undefined),-6*,-28,i,i,i,8*,78*,0.41,93%*,36%*,
CCOC(=O)C1C(=O)NC(C(=O)OCC)(C(=O)OCC)C1CC (centres undefined),·,·,i,·,·,·,·,·,·,·,
CC1=CC(C)(C)N=C(Nc2nc(C)c3cc(C)cc(C)c3n2)N1,-1,-24,i,i,i,6*,79*,0.51,70%*,59%*,
